Activity calls are given as the source filed them. The rule behind the calls is not given here.
Columns and labels:
[1] = system: HeLa; assay: Cytotoxicity against human HeLa cells after 24 hrs by MTT assay; type: functional, cell-based
Outline: (§1)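 Cells seeded at 25000 per well and held 24 h at 37 °C in 5% CO2. Medium was then renewed and compounds added at increasing concentrations (DMSO 0.1%, or water for topotecan) for 24 h. MTT solution (5 mg/mL) was added for 3 h at 37 °C, then absorbance read at 570 nm, corrected at 630 nm. IC50 in µM.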

[2] = Cytotoxicity against human Caco2 cells after 24 hrs by MTT assay; type: functional, cell-based; details: Caco-2, 24 h
[3] = system: A-375; assay: Cytotoxicity against human A375 cells after 24 hrs by MTT assay; type: functional, cell-based; details: A-375, 24 h; outline: as §1
[4] = system: Jurkat; assay: Cytotoxicity against human Jurkat cells after 24 hrs by MTT assay; type: functional, cell-based; outline: as §1
[5] = system: MDA-MB-231; assay: Cytotoxicity against human MDA-MB-231 cells after 24 hrs by MTT assay; type: functional, cell-based; details: MDA-MB-231, 24 h; outline: as §1
[6] = system: Caco-2; assay: Induction of apoptosis in human Caco2 cells assessed as vital cells at 0.05 uM after 24 hrs by Annexin V/propidium iodide staining-based flow cytometric analysis (reference value: 96.67 +/- 1.02%); type: functional
[7] = system: Caco-2; assay: Induction of apoptosis in human Caco2 cells assessed as vital cells at 0.5 uM after 24 hrs by Annexin V/propidium iodide staining-based flow cytometric analysis (reference value: 96.67 +/- 1.02%); type: functional
[8] = system: Caco-2; assay: Induction of apoptosis in human Caco2 cells assessed as vital cells at 0.05 uM after 48 hrs by Annexin V/propidium iodide staining-based flow cytometric analysis (reference value: 96.67 +/- 1.02%); type: functional
[9] = system: Caco-2; assay: Induction of apoptosis in human Caco2 cells assessed as vital cells at 0.5 uM after 48 hrs by Annexin V/propidium iodide staining-based flow cytometric analysis (reference value: 96.67 +/- 1.02%); type: functional
[10] = system: Caco-2; assay: Induction of apoptosis in human Caco2 cells assessed as early apoptotic cells at 0.05 uM after 24 hrs by Annexin V/propidium iodide staining-based flow cytometric analysis (reference value: 0.72 +/- 0.03%); type: functional
[11] = system: Caco-2; assay: Induction of apoptosis in human Caco2 cells assessed as early apoptotic cells at 0.5 uM after 24 hrs by Annexin V/propidium iodide staining-based flow cytometric analysis (reference value: 0.72 +/- 0.03%); type: functional
[12] = system: Caco-2; assay: Induction of apoptosis in human Caco2 cells assessed as early apoptotic cells at 0.05 uM after 48 hrs by Annexin V/propidium iodide staining-based flow cytometric analysis (reference value: 0.72 +/- 0.03%); type: functional
[13] = system: Caco-2; assay: Induction of apoptosis in human Caco2 cells assessed as early apoptotic cells at 0.5 uM after 48 hrs by Annexin V/propidium iodide staining-based flow cytometric analysis (reference value: 0.72 +/- 0.03%); type: functional
[14] = system: Caco-2; assay: Induction of apoptosis in human Caco2 cells assessed as late apoptotic cells at 0.05 uM after 24 hrs by Annexin V/propidium iodide staining-based flow cytometric analysis (reference value: 2.20 +/- 0.77%); type: functional
[15] = system: Caco-2; assay: Induction of apoptosis in human Caco2 cells assessed as late apoptotic cells at 0.5 uM after 24 hrs by Annexin V/propidium iodide staining-based flow cytometric analysis (reference value: 2.20 +/- 0.77%); type: functional
[16] = system: Caco-2; assay: Induction of apoptosis in human Caco2 cells assessed as late apoptotic cells at 0.05 uM after 48 hrs by Annexin V/propidium iodide staining-based flow cytometric analysis (reference value: 2.20 +/- 0.77%); type: functional
[17] = system: Caco-2; assay: Induction of apoptosis in human Caco2 cells assessed as late apoptotic cells at 0.5 uM after 48 hrs by Annexin V/propidium iodide staining-based flow cytometric analysis (reference value: 2.20 +/- 0.77%); type: functional
[18] = system: Caco-2; assay: Induction of apoptosis in human Caco2 cells assessed as necrotic cells at 0.05 uM after 24 hrs by Annexin V/propidium iodide staining-based flow cytometric analysis (reference value: 0.41 +/- 0.02%); type: functional
[19] = system: Caco-2; assay: Induction of apoptosis in human Caco2 cells assessed as necrotic cells at 0.5 uM after 24 hrs by Annexin V/propidium iodide staining-based flow cytometric analysis (reference value: 0.41 +/- 0.02%); type: functional
[20] = system: Caco-2; assay: Induction of apoptosis in human Caco2 cells assessed as necrotic cells at 0.05 uM after 48 hrs by Annexin V/propidium iodide staining-based flow cytometric analysis (reference value: 0.41 +/- 0.02%); type: functional
[21] = system: Caco-2; assay: Induction of apoptosis in human Caco2 cells assessed as necrotic cells at 0.5 uM after 48 hrs by Annexin V/propidium iodide staining-based flow cytometric analysis (reference value: 0.41 +/- 0.02%); type: functional
[22] = system: A-375; assay: Induction of apoptosis in human A375 cells assessed as inhibition of DNA synthesis at 0.8 to 1.6 uM after 24 hrs by BrdU staining-based ELISA; type: functional, cell-based
Outline: (§2)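 BrdU colorimetric cell proliferation ELISA. Cells seeded at 25,000 per well, compounds added 24 h after seeding and incubated 24 h. Cells fixed and the immunoassay run per kit. Absorbance read at 370-492 nm over 3 intervals of 5 min; absorbance difference proportional to BrdU incorporation. Mean of three separate experiments in triplicate, compared with untreated control.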

[23] = system: HeLa; assay: Induction of apoptosis in human HeLa cells assessed as inhibition of DNA synthesis at 0.8 to 1.6 uM after 24 hrs by BrdU staining-based ELISA; type: functional, cell-based; outline: as §2
[24] = system: MDA-MB-231; assay: Induction of apoptosis in human MDA-MB-231 cells assessed as inhibition of DNA synthesis at 0.8 to 1.6 uM after 24 hrs by BrdU staining-based ELISA; type: functional, cell-based; outline: as §2
[25] = system: A-375; assay: Induction of apoptosis in human A375 cells assessed as p53 phosphorylation at Ser15 by Western blotting analysis; type: functional, cell-based
Outline: (§3)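 Cells treated 24 h. About 10^6 cells lysed on ice 15 min in Hepes pH 7.4/Triton X-100 buffer with phosphatase and protease inhibitors, then spun 13,000 × g. 30 µg protein run on 12% SDS-PAGE and blotted to nitrocellulose. Primary anti-phospho-p53 (Ser15) and anti-p53 at 1:1000 for 2 h at room temperature, then HRP secondary and ECL densitometry. Results referred to untreated control.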

[26] = system: HeLa; assay: Induction of apoptosis in human HeLa cells assessed as p53 phosphorylation at Ser15 by Western blotting analysis; type: functional, cell-based; outline: as §3
[27] = system: MDA-MB-231; assay: Induction of apoptosis in human MDA-MB-231 cells assessed as p53 phosphorylation at Ser15 by Western blotting analysis; type: functional, cell-based; outline: as §3
[28] = Effective permeability from apical to basolateral side in human Caco2 cells at 50 uM after 15 to 90 mins by HPLC analysis; type: ADME, cell-based; details: Caco-2, read-out: Peff
Outline: (§4)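 Caco-2 monolayers grown 19-22 days on polycarbonate transwell inserts (4.2 cm², 0.4 µm pore) at 37 °C, 5% CO2; TEER checked before and after each run. Compound added to donor side at 37 °C, 50 rpm. Receiver sampled at 15, 30, 60 and 90 min; donor sampled at start and end. HPLC analysis. Sodium azide, when used, placed on both sides. Three independent experiments.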

[29] = Effective permeability from basolateral to apical side in human Caco2 cells at 50 uM after 15 to 90 mins by HPLC analysis; type: ADME, cell-based; details: Caco-2, read-out: Peff; outline: as §4
[30] = Effective permeability from apical to basolateral side in human Caco2 cells at 50 uM after 15 to 90 mins by HPLC analysis in presence of sodium azide; type: ADME, cell-based; details: Caco-2, with sodium azide, read-out: Peff; outline: as §4
[31] = Effective permeability from basolateral to apical side in human Caco2 cells at 50 uM after 15 to 90 mins by HPLC analysis in presence of sodium azide; type: ADME, cell-based; details: Caco-2, with sodium azide, read-out: Peff; outline: as §4
[32] = Permeability from apical to basolateral side in human Caco2 cells at 5 to 50 uM after 15 to 90 mins by HPLC analysis; type: ADME, cell-based; details: caco-2, 50 µM; outline: as §4
[33] = Permeability from basolateral to apical side in human Caco2 cells at 5 to 50 uM after 15 to 90 mins by HPLC analysis; type: ADME, cell-based; details: caco-2, 50 µM; outline: as §4
[34] = species: Homo sapiens; assay: Activity at Pgp transporter (unknown origin)
[35] = Effective permeability in Wistar rat small intestine at 50 uM measured after 5 mins in every 5 min interval up to 30 mins; type: ADME, tissue-based; details: not told, read-out: Peff
Outline: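 In situ intestinal perfusion in male Wistar rats fasted 2 h with water allowed. Anaesthesia with diazepam (1.67 mg/kg), ketamine (50 mg/kg) and atropine (1 mg/kg); animals kept at 37 °C. Perfusate sampled every 5 min from 5 to 30 min; absorption rate constant and Peff derived.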

[36] = system: Small intestine; assay: Effective permeability in Wistar rat small intestine assessed as absorption rate coefficient at 50 uM measured after 5 mins in every 5 min interval up to 30 mins; type: ADME, tissue-based
Outline: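 Male Wistar rats fasted 2 h with water available, then anaesthetised with diazepam (1.67 mg/kg), ketamine (50 mg/kg) and atropine (1 mg/kg) and kept at 37°C on a heated surface. In situ intestinal perfusion. Perfusate sampled from 5 min at 5 min intervals up to 30 min. Absorption rate constant (Ka) and Peff derived.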

[37] = system: A-375; assay: Induction of apoptosis in human A375 cells assessed as inhibition of DNA synthesis after 24 hrs by BrdU staining-based ELISA; type: functional, cell-based
Outline: (§5)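 Cells seeded at 25,000/well; compounds added 24 h after seeding at a range of concentrations and incubated 24 h. Cells fixed, then colorimetric BrdU-incorporation ELISA. Absorbance read at 370-492 nm over 3 intervals of 5 min. Mean of three separate experiments with triplicate samples.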

[38] = system: HeLa; assay: Induction of apoptosis in human HeLa cells assessed as inhibition of DNA synthesis after 24 hrs by BrdU staining-based ELISA; type: functional, cell-based; outline: as §5
[39] = system: MDA-MB-231; assay: Induction of apoptosis in human MDA-MB-231 cells assessed as inhibition of DNA synthesis after 24 hrs by BrdU staining-based ELISA; type: functional, cell-based; outline: as §5

Row | SMILES | IC50 [1] [nM] | IC50 [2] [nM] | IC50 [3] [nM] | IC50 [4] [nM] | IC50 [5] [nM] | Activity [6] [%] | Activity [7] [%] | Activity [8] [%] | Activity [9] [%] | Activity [10] [%] | Activity [11] [%] | Activity [22] | Activity [23] | Activity [24] | Activity [25] | Activity [26] | Activity [27] | Papp A→B at 50 µM [28] [×10⁻⁶ cm/s] | Papp at 5 min, 50 µM [35] [×10⁻⁶ cm/s] | Ka [36] [h⁻¹] | also measured
1 | CC[C@@]1(O)C(=O)OCc2c1cc1n(c2=O)Cc2cc3c4c(ccc3nc2-1)OCOC4 | 345 | 104 | 186 | 124 | 476 | 61.56 | 47.78 | 57 | 37.04 | 11.8 | 8.16 | Active | Active | Active | Active | inactive | Active | 10 | 93.8 | 3.78 | Activity [12]: 3.56%; Activity [13]: 3.68%; Activity [14]: 24.72%; Activity [15]: 42.88%; Activity [16]: 33.54%; Activity [17]: 56.08%; Activity [18]: 1.92%; Activity [19]: 1.18%; Activity [20]: 5.9%; Activity [21]: 3.2%; Papp B→A at 50 µM [29]: 9.84 ×10⁻⁶ cm/s; Papp A→B at 50 µM [30]: 8.05 ×10⁻⁶ cm/s; Papp B→A at 50 µM [31]: 9.73 ×10⁻⁶ cm/s; permeability [32]: permeable; permeability [33]: permeable; Activity [34]: inactive
2 | CC[C@@]1(O)C(=O)OCc2c1cc1n(c2=O)Cc2cc3ccccc3nc2-1 [CAMPTOTHECIN] | 420 | 131 | 187 | 110 | 342 | 83.26 | 81.62 | 51.12 | 36.98 | 15.22 | 1.64 | Active | Active | Active | Active | inactive | Active | 7.88 | 74.8 | 3.02 | Activity [12]: 3.18%; Activity [13]: 4.1%; Activity [14]: 1.4%; Activity [15]: 13.7%; Activity [16]: 41.38%; Activity [17]: 56.16%; Activity [18]: 0.12%; Activity [19]: 3.04%; Activity [20]: 4.32%; Activity [21]: 2.76%; permeability [32]: permeable; permeability [33]: permeable
3 | COCCc1ccc(OCC(O)CNC(C)C)cc1 (centres undefined) [METOPROLOL] |  |  |  |  |  |  |  |  |  |  |  |  |  |  |  |  |  | 23 | 55.3 | 2.3 | 
4 | CC[C@@]1(O)C(=O)OCc2c1cc1n(c2=O)Cc2cc3c([N+](=O)[O-])cccc3nc2-1 [RUBITECAN] | 343 |  | 138 | 128 | 479 |  |  |  |  |  |  | Active | Active | Active | Active | inactive | Active |  |  |  | inhibition [37]: Dose-dependent effect; inhibition [38]: Dose-dependent effect; inhibition [39]: Dose-dependent effect

Source: ChEMBL document CHEMBL3351736, “A promising camptothecin derivative: Semisynthesis, antitumor activity and intestinal permeability” (Eur J Med Chem, 2014)
